Assay results as given in ChEMBL document CHEMBL1255380, “Small molecule-mediated disruption of Wnt-dependent signaling in tissue regeneration and cancer” (Nat Chem Biol, 2009).
Calls of active or inactive are those of the source. No cut-off for these calls is given here.

Key:
[1] = Inhibition of Wnt3A/[…] pathway activity in mouse L cell expressing Wnt3a assessed as inhibition of […] accumulation at 5 uM after 24 hrs by Western blot analysis; type: cell-based
[2] = Inhibition of Notch pathway in mouse L cells at 2.5 uM
Danio rerio = species on record: Danio rerio; experiment: Inhibition of caudal fin regeneration after mechanical resection in zebrafish at 10 uM after 7 days; type: functional, organism-based
Method in brief: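 Zebrafish 3-6 months old anaesthetized in 0.02% Tricaine; half of caudal fin resected with razor blade; kept at 28°C in tank water with 10μM compound or DMSO; water and compound replenished daily over assay period.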

[3] = target: T1, Protein-serine O-palmitoleoyltransferase porcupine (Homo sapiens) (UniProt Q9H237); experiment: Inhibition of porcn-mediated Lrp6 maturation in human DLD1 lysate by detergent solubility fractionation assessed as [3H]palmitate incorporation at 2.5 uM by autoradiography method
T1 sequence (whole entry): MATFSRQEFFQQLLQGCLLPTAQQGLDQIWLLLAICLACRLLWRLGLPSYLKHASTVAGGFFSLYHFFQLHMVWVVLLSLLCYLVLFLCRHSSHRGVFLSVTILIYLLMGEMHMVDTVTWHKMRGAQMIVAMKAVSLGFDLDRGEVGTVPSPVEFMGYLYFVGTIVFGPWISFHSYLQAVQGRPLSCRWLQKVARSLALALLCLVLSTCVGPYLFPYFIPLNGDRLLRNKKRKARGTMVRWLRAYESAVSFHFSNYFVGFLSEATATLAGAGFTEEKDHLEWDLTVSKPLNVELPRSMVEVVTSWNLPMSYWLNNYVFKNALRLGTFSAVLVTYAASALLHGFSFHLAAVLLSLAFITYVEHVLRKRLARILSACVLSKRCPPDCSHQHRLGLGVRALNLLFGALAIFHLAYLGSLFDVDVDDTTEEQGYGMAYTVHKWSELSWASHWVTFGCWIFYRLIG

[4] = target: T1, Protein-serine O-palmitoleoyltransferase porcupine (Homo sapiens); experiment: Displacement of IWP-PB from porcn in HEK293 lysate by Western blot analysis
[5] = Inhibition of Wnt3A/[…] pathway activity in mouse L cell expressing Wnt3a assessed as decrease in phosphorylated Lrp6 level at 5 uM after 24 hrs by Western blot analysis; type: cell-based
[6] = target: T1, Protein-serine O-palmitoleoyltransferase porcupine (Homo sapiens); experiment: Inhibition of porcn-mediated Shh palmitoylation in human DLD1 lysate by detergent solubility fractionation assessed as [3H]palmitate incorporation at 2.5 uM by autoradiography method
[7] = Inhibition of Wnt3A/[…] pathway activity in mouse L cell expressing Wnt3a assessed as decrease in phosphorylated Dvl2 level at 5 uM after 24 hrs by Western blot analysis; type: cell-based
Axin-2 (Homo sapiens) [8] = target: Axin-2 (Homo sapiens) (UniProt Q9Y2T1); experiment: Induction of Axin2 stabilization in human DLD1 cells assessed as inhibition of Wnt/beta-[…] pathway; type: cell-based; conditions: DLD-1
Chain of Axin-2 (Homo sapiens) (Q9Y2T1 whole entry): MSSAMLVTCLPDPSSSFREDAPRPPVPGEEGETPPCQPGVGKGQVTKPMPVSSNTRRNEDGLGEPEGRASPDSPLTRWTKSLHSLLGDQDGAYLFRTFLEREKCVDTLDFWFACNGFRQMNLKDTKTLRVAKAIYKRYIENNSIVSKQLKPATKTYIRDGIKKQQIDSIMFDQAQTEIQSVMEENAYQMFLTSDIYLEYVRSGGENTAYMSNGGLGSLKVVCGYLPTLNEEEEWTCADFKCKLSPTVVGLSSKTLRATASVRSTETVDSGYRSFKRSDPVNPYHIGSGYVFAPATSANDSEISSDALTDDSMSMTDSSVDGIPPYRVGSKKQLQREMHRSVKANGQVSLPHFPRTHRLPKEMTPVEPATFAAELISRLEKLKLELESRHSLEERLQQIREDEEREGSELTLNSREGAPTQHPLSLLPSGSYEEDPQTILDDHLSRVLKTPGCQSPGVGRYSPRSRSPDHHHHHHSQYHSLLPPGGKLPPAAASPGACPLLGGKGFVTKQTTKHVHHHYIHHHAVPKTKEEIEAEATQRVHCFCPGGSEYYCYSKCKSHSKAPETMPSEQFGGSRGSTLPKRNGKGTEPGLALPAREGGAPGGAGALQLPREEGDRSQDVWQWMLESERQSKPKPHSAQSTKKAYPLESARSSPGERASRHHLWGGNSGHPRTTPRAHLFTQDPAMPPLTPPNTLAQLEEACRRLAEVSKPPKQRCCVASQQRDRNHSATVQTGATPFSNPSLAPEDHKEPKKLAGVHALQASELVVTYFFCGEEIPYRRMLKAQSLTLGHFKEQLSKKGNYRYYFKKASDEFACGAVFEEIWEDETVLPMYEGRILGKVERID

[9] = target: T1, Protein-serine O-palmitoleoyltransferase porcupine (Homo sapiens); experiment: Inhibition of porcn in HEK293 cell lysate by Western blot analysis; type: cell-free
Method in brief: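 Lysate (10mM Na2HPO4 pH7.4, […], 1% NP-40) of HEK293 cells transfected with Porcn-myc preincubated 1 hr at 4°C with DMSO, linker or competitor, then NeutrAvidin resin plus biotinylated probe (0.17 mM); rotated overnight at 4°C, washed, eluate analysed by Western blot.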

DLD-1 [10] = experiment: Decrease in beta-[…] accumulation in human DLD1 cells expressing in APC mutant; type: functional, cell-based
[11] = Inhibition of Wnt1/beta-[…] pathway activity in mouse L cell expressing Wnt1 and STF assessed as decreased firefly luciferase reporter expression; type: cell-based
Axin-1 (Homo sapiens) [12] = target: Axin-1 (Homo sapiens) (UniProt O15169); experiment: Induction of Axin1 protein stabilization in human H460 cells by Western blot analysis; type: cell-based
Chain of Axin-1 (Homo sapiens) (O15169 whole entry): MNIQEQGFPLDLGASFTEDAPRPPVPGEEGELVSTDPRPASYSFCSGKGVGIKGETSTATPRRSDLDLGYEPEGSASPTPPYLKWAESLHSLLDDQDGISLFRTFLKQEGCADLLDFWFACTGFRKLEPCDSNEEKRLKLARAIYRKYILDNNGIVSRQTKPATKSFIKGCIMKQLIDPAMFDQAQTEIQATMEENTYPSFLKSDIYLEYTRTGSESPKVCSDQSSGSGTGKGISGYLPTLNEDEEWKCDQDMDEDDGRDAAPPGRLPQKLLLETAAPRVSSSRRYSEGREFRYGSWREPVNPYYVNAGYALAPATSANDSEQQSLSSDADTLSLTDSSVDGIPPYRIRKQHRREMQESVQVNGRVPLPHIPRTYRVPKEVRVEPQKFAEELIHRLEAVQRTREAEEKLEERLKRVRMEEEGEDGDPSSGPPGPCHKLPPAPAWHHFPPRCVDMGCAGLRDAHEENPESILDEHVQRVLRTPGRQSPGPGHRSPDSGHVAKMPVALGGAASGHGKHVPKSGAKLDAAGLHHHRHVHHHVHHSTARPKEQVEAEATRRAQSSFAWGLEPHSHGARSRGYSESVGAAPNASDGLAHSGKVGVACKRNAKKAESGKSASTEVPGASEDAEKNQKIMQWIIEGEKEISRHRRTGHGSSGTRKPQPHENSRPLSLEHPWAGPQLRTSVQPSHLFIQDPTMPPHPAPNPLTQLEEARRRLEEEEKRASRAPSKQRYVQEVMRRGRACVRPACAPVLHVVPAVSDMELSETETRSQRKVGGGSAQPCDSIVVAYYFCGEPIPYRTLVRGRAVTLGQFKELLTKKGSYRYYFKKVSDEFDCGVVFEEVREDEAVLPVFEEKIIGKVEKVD

DLD-1 [13] = experiment: Antiproliferative activity against human DLD1 cells overexpressing beta-[…] assessed as renilla luciferase activity after 6 days; type: functional, cell-based
[14] = Inhibition of Wnt3A/[…] pathway activity in mouse L cell expressing Wnt3A and STF assessed as decreased firefly luciferase reporter expression; type: cell-based
Method in brief: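 L-Wnt-STF cells (mouse L-cells stably carrying SuperTopFlash firefly luciferase reporter, control reporter and Wnt3A expression construct), ~5K per well; compounds added 24 hrs after seeding; luciferase activities read 24 hrs later; IC50s calculated from these dose-dependent assays.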

Axin-1 (Homo sapiens) [15] = target: Axin-1 (Homo sapiens) (UniProt O15169); experiment: Induction of Axin1 protein stabilization in human DLD1 cells by Western blot analysis; type: cell-based; conditions: DLD-1
Method in brief: (§1)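 DLD-1 cells exposed to IWR compound at 10μM for a 48 hr assay period; protein levels assessed by Western blot of cell lysates.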

NCI-H460 = experiment: Antiproliferative activity against human H460 cells assessed as cellular ATP levels after 6 days by Cell-Titer Glow assay; type: functional, cell-based
Method in brief: (§2)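 Cancer cells seeded at 2.5K cells/well with carrier or compound, 0.5% DMSO final; medium with compound changed every 24 hrs for 5 days; on day 6 cellular ATP quantified by CellTiter-Glo luminescence.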

[16] = Inhibition of Wnt3A/[…] pathway activity in mouse L cell expressing Wnt3a assessed as inhibition of […] accumulation at 10 uM after 24 hrs by Western blot analysis; type: cell-based
[17] = Inhibition of Wnt3A/[…] pathway activity in mouse L cell expressing Wnt3a assessed as decrease in phosphorylated Dvl2 level at 10 uM after 24 hrs by Western blot analysis; type: cell-based
[18] = Inhibition of Wnt2/beta-[…] pathway activity in mouse L cell expressing Wnt2 and STF assessed as decreased firefly luciferase reporter expression; type: cell-based
DLD-1 [19] = experiment: Antiproliferative activity against human DLD1 cells assessed as cellular ATP levels after 6 days by Cell-Titer Glow assay; type: functional, cell-based; method in brief: as §2
Axin-2 (Homo sapiens) [20] = target: Axin-2 (Homo sapiens) (UniProt Q9Y2T1); experiment: Induction of Axin2 accumulation in human DLD1 cells by Western blot analysis; type: cell-based; conditions: DLD-1; method in brief: as §1
DU-145 = experiment: Antiproliferative activity against human DU145 cells assessed as cellular ATP levels after 6 days by Cell-Titer Glow assay; type: functional, cell-based; method in brief: as §2
[21] = Inhibition of Wnt3A/[…] pathway activity in mouse L cell expressing Wnt3a assessed as decrease in phosphorylated Lrp6 level at 10 uM after 24 hrs by Western blot analysis; type: cell-based
Axin-2 (Homo sapiens) [22] = target: Axin-2 (Homo sapiens) (UniProt Q9Y2T1); experiment: Binding affinity to Axin2 IWR-IS in HEK293 cells; type: cell-based
Axin-2 (Homo sapiens) [23] = target: Axin-2 (Homo sapiens) (UniProt Q9Y2T1); experiment: Binding affinity at Axin2 in HEK293 cells by Western blot method; type: cell-based

## COc1ccc(-n2nc(C(=O)NCC(=O)Nc3nc4ccc(OC)cc4s3)c3ccccc3c2=O)cc1
[1]
  inhibition: Active
[2]
  inhibition: inactive
Danio rerio
  inhibition: inactive
[3]
  inhibition: inactive
[4]
  inhibition: Active
[5]
  inhibition: Active
[6]
  inhibition: inactive
[7]
  inhibition: Active

## O=C(Nc1cccc2cccnc12)c1ccc(N2C(=O)[C@@H]3[C@H](C2=O)[C@H]2C=C[C@@H]3C2)cc1
Danio rerio
  inhibition: inactive
Axin-2 (Homo sapiens) [8]
  Activity: inactive

## COc1ccccc1-n1c(SCC(=O)Nc2nc3ccc(C)cc3s2)nc2c(c1=O)SCC2
[1]
  inhibition: Active
[2]
  inhibition: inactive
Danio rerio
  inhibition: inactive
[5]
  inhibition: Active
[6]
  inhibition: inactive
[7]
  inhibition: Active

## Cc1ccc2nc(NC(=O)CSc3nc4c(c(=O)n3Cc3ccccc3)SCC4)sc2c1
[9]
  Inhibition (active/inactive): Active

## CC1Cc2nc(SCC(=O)Nc3nc4ccccc4s3)n(Cc3ccccc3)c(=O)c2S1 (stereo unspecified)
[9]
  Inhibition (active/inactive): Active

## O=C(CSc1nc2c(c(=O)n1-c1ccccc1)SCC2)Nc1nccs1
[9]
  Inhibition (active/inactive): Active

## Cc1cccc2nc(Cn3c(=O)n(CC4CCC(C(=O)NCc5ccccc5)CC4)c(=O)c4ccccc43)cc(=O)n12 (stereo unspecified)
DLD-1 [10]
  inhibition: Active
Danio rerio
  inhibition: Active
[11]
  inhibition: Active
Axin-1 (Homo sapiens) [12]
  Activity: Active
DLD-1 [13]
  Activity: inactive
[14]
  inhibition: Active
Axin-1 (Homo sapiens) [15]
  Activity: Active
NCI-H460
  Activity: inactive
[16]
  inhibition: Active
[17]
  inhibition: inactive
[18]
  inhibition: Active
DLD-1 [19]
  Activity: Active
Axin-2 (Homo sapiens) [20]
  Activity: Active
DU-145
  Activity: Active
[21]
  inhibition: inactive

## O=C(O)c1ccc(N2C(=O)[C@@H]3[C@H](C2=O)[C@@H]2C=C[C@H]3C2)cc1
Danio rerio
  inhibition: inactive
Axin-2 (Homo sapiens) [8]
  Activity: inactive

## Cc1ccc2nc(NC(=O)CSc3nc4c(c(=O)n3-c3ccc(CNC(=O)CCOCCOCCOCCNC(=O)CCCC[C@@H]5SC[C@@H]6NC(=O)N[C@@H]65)cc3)SCC4)sc2c1
Axin-2 (Homo sapiens) [22]
  Activity: Active
[9]
  Inhibition (active/inactive): Active
Axin-2 (Homo sapiens) [23]
  Activity: Active

## O=C(NC1CCCC1)c1ccc(Cn2c(=O)c3ccccc3n(Cc3cc(=O)n4ccccc4n3)c2=O)cc1
DLD-1 [10]
  inhibition: Active
[11]
  inhibition: Active
[14]
  inhibition: Active
[16]
  inhibition: Active
[17]
  inhibition: inactive
[18]
  inhibition: Active
Axin-2 (Homo sapiens) [20]
  Activity: Active
[21]
  inhibition: inactive

## N#Cc1ccccc1Cn1c(=O)n(CC2CCC(C(=O)NCc3ccccc3)CC2)c(=O)c2ccccc21 (stereo unspecified)
DLD-1 [10]
  inhibition: Active
[11]
  inhibition: Active
[14]
  inhibition: Active
[16]
  inhibition: Active
[17]
  inhibition: inactive
[18]
  inhibition: Active
Axin-2 (Homo sapiens) [20]
  Activity: Active
[21]
  inhibition: inactive

## Cc1ccc2nc(NC(=O)CSc3nc4c(c(=O)n3-c3ccc(F)cc3)SCC4)sc2c1
[1]
  inhibition: Active
[2]
  inhibition: inactive
Danio rerio
  inhibition: inactive
[5]
  inhibition: Active
[6]
  inhibition: inactive
[7]
  inhibition: Active
